Experiments:
A2780cis cells = experiment: Colony formation assay, A2780cis; type: cell-based
Method in brief: (§1)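 A2780 (1×10^3) or A2780cis (2×10^3) cells were seeded per 3.5-cm dish and grown 24 h. They were exposed 72 h to test compound or cisplatin at 1X or 2X IC50, then PBS-washed. Fresh medium followed for 5 days at 37°C. Staining was 0.5% crystal violet in 25% methanol, 10 min RT. Clusters of ≥50 cells were counted by microscope. Colonies expressed as % of control.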

A2780 cells = experiment: Colony formation assay, A2780; type: cell-based
Method in brief: as §1

[1] = IC50 and 2X IC50 concentrations, 72 h treatment, vs control

Q: N.N.[Cl][Pt][Cl] [cisplatin] was tested. Which colony formation (A2780cis cells; [1]) did it give?
A: Its colony formation is “almost completely inhibited”.

Q: And the “cells per colony after treatment (unable to divide)” value (A2780cis cells; colony formation assay)?
A: The value was 3–5 cells/colony.

Q: And the colony formation (A2780 cells; [1])?
A: The colony formation was “almost completely inhibited”.

Q: And the “cells per colony after treatment (unable to divide)” value (A2780 cells; colony formation assay)?
A: The value was 3–5 cells/colony.

— publication PMC8721857 (Oncology Letters, 2021)
